This is an account of results in ChEMBL document CHEMBL1129333, “Synthesis and biological activities of flavonoid derivatives as A3 adenosine receptor antagonists” (J Med Chem, 1996).

Structures are written as SMILES. pKi: −log10 of the molar value.

Experiment [1] has as its target T1, Adenosine receptor A1 (Rattus norvegicus) (UniProt P25099).
T1 sequence (whole entry): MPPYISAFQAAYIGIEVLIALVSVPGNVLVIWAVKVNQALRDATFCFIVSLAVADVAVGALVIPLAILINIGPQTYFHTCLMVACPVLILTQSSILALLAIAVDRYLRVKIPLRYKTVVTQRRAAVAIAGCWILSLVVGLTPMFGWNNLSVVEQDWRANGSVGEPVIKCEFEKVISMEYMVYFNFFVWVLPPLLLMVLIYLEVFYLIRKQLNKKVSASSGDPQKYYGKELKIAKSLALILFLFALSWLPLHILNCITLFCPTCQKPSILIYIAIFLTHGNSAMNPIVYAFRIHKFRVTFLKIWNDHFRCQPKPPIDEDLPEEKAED
Kind of experiment: Percent displacement against Adenosine A1 receptor in rat brain membranes using [3H]PIA at 10e-4 M. It counts as cell membranes.

Experiment [2] addresses T2, Adenosine A2 receptor (Rattus norvegicus) (UniProt P29276+P30543). As to the kind of experiment: Percent inhibition against Adenosine A2 receptor in rat striatal membranes using [3H]-CGS- 21680. It is filed as cell membranes. Conditions: Striatum, Membrane, concentration not given here. The method in brief: (§1)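 Rat striatal membranes, prepared with adenosine deaminase (3 units/mL) including a 30 min, 30 °C preincubation, ADA also present during radioligand incubation; [3H]CGS 21680 displacement. Test compounds from DMSO stocks, final DMSO ≤1%, at least five concentrations spanning 3 orders of magnitude.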

Experiment [3] has as its system Adenosine A1 receptor (Rattus norvegicus) / A3 receptor (Homo sapiens). Kind of experiment: Ratio of binding affinities between rA1 and human A3.
In experiment [4] the target is T3, Adenosine receptor A3 (Homo sapiens, UniProt P0DMS8).
T3 sequence (P0DMS8 whole entry): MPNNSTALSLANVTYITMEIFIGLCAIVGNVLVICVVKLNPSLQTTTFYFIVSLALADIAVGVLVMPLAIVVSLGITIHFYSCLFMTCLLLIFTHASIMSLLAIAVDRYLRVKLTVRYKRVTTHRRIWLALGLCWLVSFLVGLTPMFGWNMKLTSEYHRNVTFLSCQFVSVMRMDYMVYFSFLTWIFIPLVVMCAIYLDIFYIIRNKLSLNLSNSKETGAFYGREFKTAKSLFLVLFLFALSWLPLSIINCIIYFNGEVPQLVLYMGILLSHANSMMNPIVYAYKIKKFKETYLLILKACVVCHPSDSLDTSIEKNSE
As to the kind of experiment: Binding affinity against human adenosine A3 receptor in HEK293 cells using [125I]AB-MECA […] radioligand. It counts as cell-based.

Experiment [5] has as its target T4, Adenosine receptor A3 (Homo sapiens) (UniProt P0DMS8).
T4 sequence (whole entry): T3 sequence (P0DMS8 whole entry)
Kind of experiment: Binding affinity against human Adenosine A3 receptor in HEK293 cells using [125I]AB-MECA […]. It counts as cell-based. The method in brief:
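Membranes of HEK-293 cells stably expressing human A3 receptor (0.3 mg protein/mL) in 50 mM Tris, 10 mM Mg2+, 1 mM EDTA, pH 8.0, with 0.3 nM [125I]AB-MECA final. Duplicate 1 h incubations at 25 °C, filtration over GF/B, gamma counting; nonspecific binding with 100 μM (R)-PIA; DMSO ≤1%.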

Experiment [6] has as its target T2, Adenosine A2 receptor (Rattus norvegicus). As to the kind of experiment: Percent displacement at 10e-4 M against Adenosine A2 receptor in rat striatal membranes using [3H]-CGS- 21680. It is filed as cell membranes. Conditions: Striatum, Membrane. A digest of the protocol:
as §1

Experiment [7] has as its target T5, Adenosine receptor A3 (Rattus norvegicus, UniProt P28647).
T5 sequence (P28647 whole entry): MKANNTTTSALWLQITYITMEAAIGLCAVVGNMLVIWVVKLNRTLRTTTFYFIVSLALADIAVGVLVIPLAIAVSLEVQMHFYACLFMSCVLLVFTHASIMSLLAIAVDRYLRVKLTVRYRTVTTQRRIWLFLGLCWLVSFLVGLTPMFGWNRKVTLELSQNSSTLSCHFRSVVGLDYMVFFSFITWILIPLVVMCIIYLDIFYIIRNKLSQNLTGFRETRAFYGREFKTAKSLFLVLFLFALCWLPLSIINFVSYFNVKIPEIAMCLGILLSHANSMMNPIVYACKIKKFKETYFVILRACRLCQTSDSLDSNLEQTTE
Kind of experiment: (§2) Binding affinity for [125I]AB-MECA against rat Adenosine A3 receptor.

The target in experiment [8] is Adenylate cyclase type 2 (Rattus norvegicus) (UniProt P26769). Kind of experiment: Percent inhibition against adenylyl cyclase was measured using IB-MECA […] at 10E-6. As to conditions: concentration not given here. It is filed as functional. A digest of the protocol: (§3)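 Membranes from CHO cells stably expressing rat A3 receptor (grown in F-12, 10% FBS, 37 °C, 5% CO2); [α-32P]ATP added with 1 μM forskolin and papaverine as phosphodiesterase inhibitor.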
Adenylate cyclase type 2 (Rattus norvegicus), sequence (P26769 whole entry): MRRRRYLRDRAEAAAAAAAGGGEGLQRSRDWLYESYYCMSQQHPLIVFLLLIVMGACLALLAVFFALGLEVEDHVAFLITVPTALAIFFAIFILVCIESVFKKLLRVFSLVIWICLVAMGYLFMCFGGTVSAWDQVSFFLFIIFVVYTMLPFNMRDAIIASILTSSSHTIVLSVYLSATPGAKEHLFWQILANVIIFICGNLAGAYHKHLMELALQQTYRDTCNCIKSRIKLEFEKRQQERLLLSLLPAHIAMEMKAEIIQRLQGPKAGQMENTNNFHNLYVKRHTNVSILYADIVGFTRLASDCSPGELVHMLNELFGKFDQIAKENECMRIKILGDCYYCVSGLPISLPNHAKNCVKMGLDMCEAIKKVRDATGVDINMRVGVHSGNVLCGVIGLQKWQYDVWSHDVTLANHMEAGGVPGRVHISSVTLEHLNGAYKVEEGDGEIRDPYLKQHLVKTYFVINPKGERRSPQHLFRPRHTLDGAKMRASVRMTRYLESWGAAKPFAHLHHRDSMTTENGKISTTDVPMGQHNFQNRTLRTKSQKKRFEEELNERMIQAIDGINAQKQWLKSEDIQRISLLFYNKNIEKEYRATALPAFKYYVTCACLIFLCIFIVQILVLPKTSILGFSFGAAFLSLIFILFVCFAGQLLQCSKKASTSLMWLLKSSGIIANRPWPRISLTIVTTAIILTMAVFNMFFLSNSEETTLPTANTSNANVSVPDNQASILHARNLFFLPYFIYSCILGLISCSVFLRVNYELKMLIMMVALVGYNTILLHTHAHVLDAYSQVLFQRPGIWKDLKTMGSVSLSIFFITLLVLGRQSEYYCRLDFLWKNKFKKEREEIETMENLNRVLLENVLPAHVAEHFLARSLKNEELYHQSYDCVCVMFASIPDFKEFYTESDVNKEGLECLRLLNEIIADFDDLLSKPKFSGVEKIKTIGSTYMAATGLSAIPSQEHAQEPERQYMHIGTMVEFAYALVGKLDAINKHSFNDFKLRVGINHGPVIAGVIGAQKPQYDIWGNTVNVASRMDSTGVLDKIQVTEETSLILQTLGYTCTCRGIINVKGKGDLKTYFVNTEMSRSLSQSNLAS

For experiment [9] the target is unchanged. As to the kind of experiment: Percent inhibition against adenylyl cyclase was measured using IB-MECA […] at 10E-7. It is filed as functional. As to conditions: concentration not given here. A digest of the protocol: as §3
The next experiment addresses Adenosine A2 receptor (Rattus norvegicus, UniProt P29276+P30543). Kind of experiment: Binding affinity at Adenosine A2 receptor in rat striatal membranes by [3H]-CGS- 21680 displacement. It counts as cell membranes, Striatum, Membrane. A digest of the protocol:
as §1

Another experiment deals with T6, Adenosine receptor A1 (Rattus norvegicus, UniProt P25099).
T6 sequence (P25099 whole entry): T1 sequence (whole entry)
As to the kind of experiment: Binding affinity at Adenosine A1 receptor in rat brain membranes by [3H]PIA displacement. It counts as cell membranes.

Experiment [10] concerns the target T1, Adenosine receptor A1 (Rattus norvegicus). As to the kind of experiment: Percent inhibition at 10e-4 M against Adenosine A1 receptor in rat brain membranes using [3H]-PIA. It is filed as cell membranes.
The target in experiment [11] is T7, Adenosine receptor A3 (Rattus norvegicus) (UniProt P28647).
T7 sequence (whole entry): T5 sequence (P28647 whole entry)
Described as §2. Conditions: concentration not given here.

Experiment [12] has as its target T1, Adenosine receptor A1 (Rattus norvegicus). As to the kind of experiment: Percentage inhibition against Adenosine A1 receptor in rat brain membranes using [3H]-PIA. It is filed as cell membranes. Further details: concentration or dose not given beside the values. As to conditions: concentration not given here.
Experiment [13] has as its target T2, Adenosine A2 receptor (Rattus norvegicus). As to the kind of experiment: Percentage inhibition against Adenosine A2 receptor in rat striatal membranes using [3H]-CGS- 21680. It is filed as cell membranes. Conditions: Striatum, Membrane, concentration not given here. A digest of the protocol: as §1

One may read the inhibition as how much of the control response was suppressed. As for `COc1c2ccoc2cc2oc(C=O)cc(=O)c12`, the Displacement in [1] is less than 10%. Moreover, the inhibition in experiment [2] worked out at 25%. For the same compound, the Ratio in [3] was more than 2.

Usually pKi stands for the Ki on a negative log10 scale, so that one unit is a factor of ten. In turn, `OC12CCCCC1=Nc1ccccc12` (stereo unspecified) showed a pKi on Adenosine receptor A3 [4] of 4.66.

As to `COc1c2ccoc2cc2oc(/C=C/C=C/c3ccccc3)cc(=O)c12`, the Displacement in [1], in [5] and in experiment [6] was less than 10% each time.

For `COc1c2ccoc2cc2oc(/C=N/c3ccccc3)cc(=O)c12`, the Displacement in experiment [1] and in experiment [6] was less than 10% throughout. On Adenosine receptor A3 [4], the pKi is 5.04. In addition, the Ratio in experiment [3] was more than 20.

`OCCN(CCO)C1=NC(N2CCCCC2)c2nc(N(CCO)CCO)nc(N3CCCCC3)c2N1` (stereo unspecified): the pKi at Adenosine receptor A3 [4] is 4.72.

By Ki is commonly meant the equilibrium dissociation constant of an inhibitor or competing ligand from its target. On to `CCOc1c2ccoc2cc2oc(/C=C/c3ccccc3)cc(=O)c12`, for which the pKi on Adenosine receptor A3 [7] was 4.91. The inhibition in experiment [8] came out at 40.9%; in experiment [9] it was 21.2%. This compound displayed a Ki at Adenosine A2 receptor of 33.8 µM.

The compound `O=c1c(O)c(-c2ccccc2)oc2cc(O)cc(O)c12` [GALANGIN] had a Ki on Adenosine A2 receptor of 0.966 µM.

As for `COc1cc2oc(-c3ccc(O)cc3O)c(CC=C(C)C)c(=O)c2c(O)c1/C=C/C(C)C` [ARTOCARPIN], the values for the pKi on Adenosine receptor A1 and on Adenosine receptor A3 [4] were 5.04 and 5.34, respectively. In addition, the Displacement in experiment [6] is less than 10%.

For `COc1cc(O)c2c(c1)OC(c1ccc(O)cc1)CC2=O` (stereo unspecified), on Adenosine A2 receptor, the Ki is 35.6 µM.

`CCCOc1cc(OCCC)c2c(=O)c(OCCC)c(-c3ccccc3)oc2c1`: the Ratio in experiment [3] was 3.5.

`CCOc1c2ccoc2cc2oc(/C=C/C=C/c3ccccc3)cc(=O)c12` displayed a Displacement in experiment [1] of less than 10%. On Adenosine receptor A3 [4], this compound gave a pKi of 4.34. In addition, at Adenosine A2 receptor, the Ki was determined as 167 µM. Also, the Ratio in experiment [3] was more than 4.

For `COc1ccc2c(c1)C(=O)[C@H](O)[C@@H](/C=C/c1ccccc1)O2` (relative stereo), the Displacement in [10] and in [6] was less than 10% each time. The inhibition was determined as 43% in experiment [11], 39.2% in [8] and 25.9% in experiment [9]. In experiment [3], the Ratio was more than 8.

Turning to `COc1cc(OC)c2c(=O)c(OC)c(-c3ccccc3)oc2c1`, the Ki at Adenosine A2 receptor turned out to be 6.45 µM.

`O=C1CC(c2ccccc2O)Oc2ccccc21` (stereo unspecified) [2'-HYDROXY-FLAVANONE] gave a Ki at Adenosine A2 receptor of 17.6 µM.

On Adenosine receptor A3 [7], `CCOc1cc(OCC)c2c(=O)c(OCC)c(-c3ccccc3)oc2c1` had a pKi of 4.74. In addition, the inhibition in experiment [8] was 19.1%; in [9], 2.2%. At Adenosine A2 receptor, this compound had a Ki of 3.31 µM.

For the compound `Nc1nc2ncc(NCc3ccc(C(=O)NC(CCC(=O)O)C(=O)O)cc3)nc2c(=O)[nH]1` (stereo unspecified), on Adenosine receptor A3 [4], the negative logarithm of the Ki (pKi) is 4.55.

At Adenosine A2 receptor, `COc1c2ccoc2cc2oc(C)cc(=O)c12` [VISNAGIN] returned a Ki of 42.4 µM. Also, the inhibition in experiment [12] is 36%.

Turning to `Cc1cc(C)c(-c2oc3ccc(Cl)cc3c(=O)c2Cl)c(C)c1`, the pKi on Adenosine receptor A3 [4] was 5.28. Besides, the inhibition in [12] turned out to be 37%. The compound further came in with a Displacement in experiment [6] of less than 10%.

With `COc1ccc(-c2oc3cc(OC)cc(OC)c3c(=O)c2OC)c(OC)c1`, on Adenosine A2 receptor, the Ki was 46.7 µM.

For the compound `O=S(=O)(c1cccc2cnccc12)N1CCNCC1`, on Adenosine receptor A3 [4], the pKi is 4.60.

Compound `CCOc1cc(O)c2c(=O)c(OCC)c(-c3ccccc3)oc2c1` registered a Ki at Adenosine A2 receptor of 63.8 µM.

For the compound `O=C1CC(c2ccc(O)cc2)Oc2ccccc21` (stereo unspecified) [4'-HYDROXY-FLAVANONE], the negative-log Ki (pKi) at Adenosine receptor A1 is 4.94; on Adenosine receptor A3 [4], 4.37. This compound returned an inhibition in experiment [13] of 35%.

On Adenosine A2 receptor, `O=c1c(O)c(-c2ccc(O)cc2O)oc2cc(O)cc(O)c12` [MORIN] yielded a Ki of 17.3 µM.

As for `C=C1C(C)C2C(Cc3ccccc3)NC(=O)C23C(OC(C)=O)/C=C\C(C)(O)CC(C)C/C=C/C3C1O` (stereo unspecified), the pKi at Adenosine receptor A3 [4] is 4.64.

For `O=c1ccnc2ccccn12`, the pKi on Adenosine receptor A3 [4] was 4.32.

As for `O=c1cc(-c2ccccc2)oc2ccccc12` [FLAVONE], on Adenosine A2 receptor, the Ki turned out to be 3.45 µM.

In the case of `CSc1sc(C(=O)NN)c2c1C=CCC2`, the pKi at Adenosine receptor A3 [4] was 4.89.

At Adenosine A2 receptor, `CCOc1ccc(-c2oc3cc(OCC)cc(OCC)c3c(=O)c2OCC)c(OCC)c1` had a Ki of 26.8 µM.

For the compound `COc1c2ccoc2cc2oc(/C=C/c3ccccc3)cc(=O)c12`, the Ki on Adenosine A2 receptor was found to be 11.5 µM. Also, the Ratio in experiment [3] was 0.37.

As for `O=c1c(Cl)c(-c2ccccc2)oc2ccc(Cl)cc12`, on Adenosine receptor A3 [4], the pKi is 6.13. Further, the Ki at Adenosine A2 receptor amounted to 54.5 µM. In addition, the inhibition in experiment [12] was 15%. In addition, the Ratio in [3] is more than 100.

The compound `COc1cc(OC)c(-c2oc3ccccc3c(=O)c2O)c(OC)c1` registered a Displacement in [6] of less than 10%. In addition, the Ratio in experiment [3] came to 0.15.

Regarding `O=c1c(Cl)c(-c2ccccc2)oc2ccccc12`, the pKi on Adenosine receptor A1 was 5.61; on Adenosine receptor A3 [4], 4.94. Besides, at Adenosine A2 receptor, the Ki turned out to be 25.1 µM.

Compound `O=C1c2ccccc2OC(c2ccccc2O)C1O` (stereo unspecified) gave a pKi at Adenosine receptor A1 of 4.04. The inhibition in experiment [5] (concentration not given here) came out at 27%. Besides, the Displacement in [6] was less than 10%. The Ratio in experiment [3] was less than 1.

In [12], `O=c1cc(-c2ccccc2)oc2ccc(Cl)cc12` showed an inhibition of 28%. In experiment [6], this compound returned a Displacement of less than 10%.

For the compound `CCOc1ccc(-c2oc3cc(OCC)cc(O)c3c(=O)c2OCC)c(OCC)c1`, the Displacement in experiment [1] and in [6] was less than 10% in each case. In [3], the Ratio was more than 40.
